Data: PMC7704577 (Bioorganic & medicinal chemistry letters, 2020)
Bridge positions count the residues as written; N and C are the ends. Square brackets hold non-standard residues; d marks the D form. Peptide text beside a SMILES is read from it. * marks the point of attachment. NODAGA = O=C(O)CN1CCN(CC(=O)O)CCN(C(CCC(=O)*)C(=O)O)CC1; Nle = CCCC[C@H](N)C(=O)O

Legend:
[1] = biological target: MC1 receptor (B16/F10 melanoma cells) (Mus musculus, UniProt Q01727); experiment: In vitro competitive receptor binding assay on B16/F10 melanoma cells
Method in brief: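 Competitive displacement on intact B16/F10 cells (0.5×10^5/well, n = 3; assay run in triplicate): 2 h at 25 °C with ~30,000 cpm 125I-(Tyr2)-NDP-MSH plus 10−12 to 10−5 M test peptide in MEM binding medium (25 mM HEPES pH 7.4, 0.2% BSA, 0.3 mM 1,10-phenanthroline). Cells rinsed twice in ice-cold 0.2% BSA/PBS, lysed in 1 N NaOH 5 min, gamma-counted; IC50 by curve fit.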

[2] = tested on: MC1R; conditions: no reference given; cited from earlier work

MC1 receptor (B16/F10 melanoma cells), sequence (Q01727 whole entry): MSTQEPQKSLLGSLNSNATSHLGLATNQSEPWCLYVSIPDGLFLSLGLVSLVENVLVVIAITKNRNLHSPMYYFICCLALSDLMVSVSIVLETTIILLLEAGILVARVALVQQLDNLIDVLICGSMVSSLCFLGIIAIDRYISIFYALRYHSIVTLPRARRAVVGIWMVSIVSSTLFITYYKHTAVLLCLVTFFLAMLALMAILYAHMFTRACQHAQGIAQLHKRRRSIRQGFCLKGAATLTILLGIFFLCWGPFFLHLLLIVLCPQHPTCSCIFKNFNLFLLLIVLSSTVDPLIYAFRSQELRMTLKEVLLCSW

Row | IC50 [1] | Compound | MC1R binding affinity [2]
1 | 0.87 ± 0.12 nM | CCCC[C@H](NC(=O)CNC(=O)CNC(=O)CCC(C(=O)O)N1CCN(CC(=O)O)CCN(CC(=O)O)CC1)C(=O)N[C@H]1CC(=O)NCCCC[C@@H](C(N)=O)NC(=O)[C@H](Cc2c[nH]c3ccccc23)NC(=O)[C@H](CCCNC(=N)N)NC(=O)[C@@H](Cc2ccccc2)NC(=O)[C@H](Cc2c[nH]cn2)NC1=O (stereo partly drawn) [NODAGA-GGNle-CycMSHhex, 1,4,7-triazacyclononane,1-gluteric acid-4,7-acetic acid-GlyGlyNle-c[Asp-His-DPhe-Arg-Trp-Lys]-CONH2] ({NODAGA}-GG[Nle]DH[dF]RWK-NH2; lactam 4-9) | 
2 |  | [Nle^4, D-Phe^7]-α-MSH [NDP-MSH] | sub-nanomolar MC1R binding affinity
